Laboratory results taken from ChEMBL document CHEMBL1629530, “1,5-Benzoxazepines vs 1,5-benzodiazepines. one-pot microwave-assisted synthesis and evaluation for antioxidant activity and lipid peroxidation inhibition” (J Med Chem, 2010).
Active and inactive are the calls of the source. The rule behind the calls is not given here.

How the values were obtained:
[1] = tested on: Radical scavenging activity; assay: Antioxidant activity assessed as DPPH radical scavenging activity at 100 uM after 20 mins; format: functional
Outline: (§1)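 DPPH 0.05 mM in absolute ethanol mixed with an equal volume of compound in DMSO (final 50 and 100 μM). Shaken vigorously, then left to stand 20 or 60 min. At least triplicate; absorbance SD under 10% of mean.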

[2] = tested on: Radical scavenging activity; assay: Antioxidant activity assessed as DPPH radical scavenging activity at 100 uM after 60 mins; format: functional; outline: as §1
[3] = Inhibition of AAPH-induced linoleic acid lipid peroxidation; format: physicochemical
Outline: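 Linoleic acid sodium salt (10 μL of 16 mM) in 0.05 M phosphate buffer pH 7.4, prethermostated at 37 °C. Oxidation started under air at 37 °C with 50 μL of 40 mM AAPH, compounds in DMSO. Conjugated diene hydroperoxide formation followed as rising absorbance at 234 nm; result given as IC50. At least triplicate.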

Glycine max = assay: Inhibition of soybean lipoxygenase at 100 uM by UV absorbance based assay
Outline: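 Soybean LOX (1 × 10^-4 w/v in saline, diluted 1:9 with saline) incubated at room temperature with sodium linoleate and compound in DMSO (100 μM). Conversion to 13-hydroperoxylinoleic acid recorded at 234 nm against a standard inhibitor. At least triplicate.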

[4] = tested on: Radical scavenging activity; assay: Antioxidant activity assessed as DPPH radical scavenging activity at 50 uM after 20 mins; format: functional; outline: as §1
[5] = tested on: Radical scavenging activity; assay: Antioxidant activity assessed as DPPH radical scavenging activity at 50 uM after 60 mins; format: functional; outline: as §1
Rattus norvegicus [6] = assay: Antiinflammatory activity in Fisher 344 rat assessed as inhibition of carrageenan-induced paw edema at 0.01 mmol/kg, ip administered simultaneously with carrageenan; format: functional; conditions: Fisher 344, ip
Outline: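 Edema induced by intradermal injection of 0.1 mL 2% carrageenin in water into right hind paw of Fisher 344 rats (150-200 g), both sexes, pregnant females excluded, fasted during experiment; 6-15 animals per group. Compound suspended in water with a few drops of Tween 80, given ip. Rats euthanized 3.5 h later. Injected minus uninjected paw weight compared with water-treated controls as % inhibition; mean of two experiments.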

Rattus norvegicus [7] = assay: Toxicity in Fisher 344 rat carrageenan-induced inflammation model at 0.2 mmol/kg, ip administered simultaneously with carrageenan; format: organism-based; conditions: in vivo

IC50 [3]	inhibition (Glycine max)	SMILES	Activity [1]	Activity [2]	Activity [4]	Activity [5]	inhibition in vivo at 10 µmol/kg (Rattus norvegicus [6])	Activity (Rattus norvegicus [7])
46 µM	inactive	CC1(c2cccc([N+](=O)[O-])c2)CC(c2cccc([N+](=O)[O-])c2)=Nc2c(O)cccc2N1 (stereo not drawn)	32%	32%	–	–	–	–
60 µM	37%	COc1cccc(C2=Nc3c(O)cccc3NC(C)(c3cccc(OC)c3)C2)c1 (stereo not drawn)	27%	27%	–	–	–	–
50 µM	3%	Cc1ccc(NC(=O)Oc2cccc3c2N=C(c2ccccc2)CC(C)(c2ccccc2)N3)cc1 (stereo not drawn)	10%	9%	–	–	–	–
70 µM	98%	CC1=Nc2c(N)cccc2OC(C)(C)C1	86%	86%	87%	88%	–	–
63 µM	–	Cc1c(C)c2c(c(C)c1O)CCC(C)(C(=O)O)O2 (stereo not drawn) [TROLOX]	–	–	–	–	–	–
46 µM	3%	COc1ccccc1C1=Nc2c(O)cccc2NC(C)(c2ccccc2OC)C1 (stereo not drawn)	36%	36%	–	–	–	–
77 µM	inactive	CC1=Nc2c(O)cccc2NC(C)(C)C1	66%	65%	44%	67%	–	–
–	–	COc1ccc2c(c1)c(CC(=O)O)c(C)n2C(=O)c1ccc(Cl)cc1 [INDOMETHACIN]	–	–	–	–	47%	–
2.5 µM	inactive	CC1(c2ccc(Cl)cc2)CC(c2ccc(Cl)cc2)=Nc2c(O)cccc2N1 (stereo not drawn)	54%	53%	–	–	35%	Non-toxic
–	84%	CC(Cc1ccc(O)c(O)c1)C(C)Cc1ccc(O)c(O)c1 (stereo not drawn)	93%	96%	–	–	–	–
45 µM	6%	CC1(C)CC(c2ccccc2)=Nc2ccccc2N1	15%	14%	–	–	–	–
47.5 µM	inactive	CC1(c2ccc(Cl)cc2)CC(c2ccc(Cl)cc2)=Nc2c(N)cccc2O1 (stereo not drawn)	86%	86%	87%	86%	–	–
50 µM	28%	CC1(c2ccccc2)CC(c2ccccc2)=Nc2c(O)cccc2N1 (stereo not drawn)	30%	29%	–	–	–	–
